Data published in ChEMBL document CHEMBL1127374, “Synthesis and antiviral (HIV-1, HBV) activities of 5-halo-6-methoxy(or azido)-5,6-dihydro-3'-fluoro-3'-deoxythymidine diastereomers. Potential prodrugs to 3'-fluoro-3'-deoxythymidine” (J Med Chem, 1994).

Key:
[1] = Selectivity index is the ratio of IC50 value to that of EC50 value; assay type: functional
Outline: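 CEM T4 lymphocytes infected with small amounts of HIV-1, with a full replication cycle needed for cell killing. EC50 is the concentration giving 50% survival of infected cells relative to uninfected untreated controls. IC50 is the concentration giving 50% survival of uninfected untreated CEM cells. SI = IC50/EC50. An AZT-treated control was run alongside.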

CCRF-CEM [2] = assay: Tested for in vitro drug concentration which produces 50% survival of HIV-1 infected CEM cells relative to uninfected untreated controls; assay type: functional, cell-based; settings: Homo sapiens
Outline: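 CEM T4 lymphocytes infected with small amounts of HIV-1, so that a complete replication cycle is needed for cell killing. Protection from cytolysis measured. EC50 is the concentration giving 50% survival of infected cells relative to uninfected untreated controls. AZT-treated positive control run at the same time under identical conditions.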

CCRF-CEM [3] = assay: Tested for in vitro drug concentration which results in 50% survival of uninfected untreated control CEM cells; assay type: functional, cell-based; settings: Homo sapiens
Outline: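 Uninfected CEM T4 lymphocytes exposed to the test compound alongside the anti-HIV protection assay, with an AZT control run concurrently. IC50 is the concentration giving 50% survival relative to uninfected untreated control cells.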

[4] = Tested for in vitro percent of 3'-fluoro-3'-deoxythymidine(FLT) formed upon incubation with glutathione; assay type: ADME
Outline: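 Test compound incubated with reduced glutathione at a 1:2 molar ratio in phosphate buffer, pH 7.4, 37 °C, 30 min. UV detection at 230 nm for the 5,6-dihydro compound and 265 nm for FLT.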

[5] = Selectivity index is the ratio of CC50 to that of EC50 (anti-hepatitis B virus activity in extracellular DNA); assay type: functional
Outline: (§1)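 Selectivity index calculated as CC50 (neutral red uptake, 2.2.15 cells, 9-day daily dosing) divided by EC50 from HBV DNA (extracellular virion DNA in line 3, intracellular DNA in line 4).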

[6] = (§2) Compound was tested in vitro against extracellular DNA hepatitis B virus of human liver cells; assay type: functional
Outline: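 2.2.15 cells (chronically HBV-producing human liver line) grown to confluence, then dosed daily for 9 continuous days with medium changed daily. Extracellular virion HBV DNA in medium sampled at days 0, 3, 6 and 9 and quantified; intracellular HBV genomic forms analysed from cells lysed 24 h after day 9.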

[7] = Selectivity index is the ratio of CC50 to that of EC50 (anti-hepatitis B virus activity in intracellular DNA); assay type: functional; outline: as §1
[8] = (§3) Compound was tested in vitro against intracellular DNA hepatitis B virus of human liver cells; assay type: functional
Outline: (§4)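 HBV-producing human liver 2.2.15 cells grown to confluence, then dosed daily for 9 continuous days with daily medium change. Medium collected at days 0, 3, 6 and 9 for extracellular virion HBV DNA. Cells lysed 24 h after day 9 for intracellular HBV genomic forms (replication). EC50 and EC90 derived from HBV DNA levels.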

[9] = as §2; assay type: functional; outline: as §4; remark: listed apart in the source
[10] = as §3; assay type: functional, cell-based; outline: as §4
[11] = Tested for in vitro cytotoxic concentration against hepatitis B irus replication in chronically HBV-producing human liver cells; assay type: functional
Outline: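 Confluent 2.2.15 cells dosed daily for 9 days as in the anti-HBV assay. Four concentrations in 3–10-fold steps, triplicate cultures, untreated controls on each plate, cell-free wells to correct for light scattering. Neutral red uptake read at 510 nm 24 h after day 9, relative to untreated cells. CC50 taken as the 50% cytotoxic concentration.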

MT4 = assay: Tested for in vitro cytopathic effect of HIV for MT-4 cells; assay type: functional, cell-based; settings: Homo sapiens

Structure (SMILES)	Selectivity index [1]	EC50 (CCRF-CEM [2]) [nM]	IC50 (CCRF-CEM [3]) [µM]	FLT [4] [%]	Selectivity index [5]	EC50 [6] [µM]	Selectivity index [7]	EC90 [8] [µM]	EC90 [9] [µM]	EC50 [10] [µM]	CC50 [11] [µM]	EC50 (MT4) [nM]
CO[C@H]1N(C2CC(F)C(CO)O2)C(=O)NC(=O)[C@]1(C)I (some centres undefined)	1	50000	57.3	50	–	–	–	–	–	–	–	–
CO[C@H]1N(C2CC(F)C(CO)O2)C(=O)NC(=O)[C@]1(C)Cl (some centres undefined)	> 144	5550	> 800	0	–	–	–	–	–	–	–	–
CO[C@@H]1N(C2CC(F)C(CO)O2)C(=O)NC(=O)[C@@]1(C)Br (some centres undefined)	2990	3.25	9.72	10	16	21	8.8	118	67	26	1040	–
CO[C@H]1N(C2CC(F)C(CO)O2)C(=O)NC(=O)[C@@]1(C)Cl (some centres undefined)	> 21	37900	> 800	0	–	–	–	–	–	–	–	–
CO[C@H]1N(C2CC(F)C(CO)O2)C(=O)NC(=O)[C@]1(C)Br (some centres undefined)	328	5.25	1.72	10	21	6	18	42	36	13	765	–
CC1(Br)C(=O)NC(=O)N([C@H]2C[C@H](F)[C@@H](CO)O2)C1N=[N+]=[N-] (mixture of isomers)	7140	14.5	100	95	4.2	–	3.1	57	42	13	176	–
CO[C@@H]1N(C2CC(F)C(CO)O2)C(=O)NC(=O)[C@@]1(C)I (some centres undefined)	3250	3.75	12.2	90	–	–	–	–	–	–	–	–
Nc1ccn([C@H]2CC[C@@H](CO)O2)c(=O)n1 [ZALCITABINE]	–	–	–	–	27	1.3	18	12	8.1	2.1	219	–
Cc1cn([C@H]2C[C@H](N=[N+]=[N-])[C@@H](CO)O2)c(=O)[nH]c1=O [ZIDOVUDINE]	167000	3	500	–	–	–	–	–	–	–	–	4
